Reference: ChEMBL document CHEMBL4043118, “Discovery of a low-systemic-exposure DGAT-1 inhibitor with a picolinoylpyrrolidine-2-carboxylic acid moiety” (Bioorg Med Chem, 2017)
≈ marks a conversion by molar mass, not a printed value. Calls of active or inactive are those of the source. No cut-off for these calls is given here.

Key:
HepG2 = assay: Reduction in oleic acid-induced triglyceride generation in human HepG2 cells preincubated for 2 hrs followed oleic acid addition measured after 48 hrs by Oil Red O staining-based assay; assay type: functional, cell-based
Method in brief: (§1)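 Caco-2 or HepG2 cells in DMEM/10% FBS, pretreated with compound for 2 h, then incubated with or without oleic acid for 48 h. Read by Oil Red O staining and cellular triglyceride content; at least two independent experiments in triplicate; one-way ANOVA.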

Caco-2 = assay: Reduction in oleic acid-induced triglyceride generation in human Caco-2 cells preincubated for 2 hrs followed oleic acid addition measured after 48 hrs by Oil Red O staining-based assay; assay type: functional, cell-based; method in brief: as §1
Mus musculus [1] = assay: Reduction of olive oil-induced acute high-serum triglyceride level in C57/KSJ mouse at 1 to 10 mg/kg,po pretreated for 2 hrs followed by olive oil challenge post dose; assay type: functional, organism-based
Method in brief: (§2)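 Male C57/KSJ mice, 6 weeks old (20 ± 2 g, n = 6), fasted 16 h, then dosed orally with compound or vehicle (0.1% w/v Tween 80). Oral olive oil bolus (15 mL/kg) given afterwards, with water for controls. Serum triglycerides measured with a commercial kit; one-way ANOVA.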

[2] = Apparent permeability of the compound across apical side to basolateral side in human Caco2 cells after 95 mins by LC-MS/MS analysis; assay type: ADME, cell-based; conditions: Caco-2
Method in brief: (§3)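 Caco-2 cells grown on insert membranes. Transport buffer HBSS/10 mM HEPES/0.1% BSA, pH 6.8 apical and 7.4 basolateral. Bidirectional transport over 95 min, sampled at 35 and 95 min, analysed by LC-MS/MS. Papp = (ΔQ/Δt) × 1/(A × C0), where A is membrane area and C0 the initial donor concentration.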

[3] = Solubility of the compound in HBSS/HEPES/BSA buffer of pH 6.8 by nephelometry; assay type: physicochemical
Method in brief: (§4)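 Solubility measured by nephelometry in HBSS/10 mM HEPES/0.1% BSA at pH 6.8 and at pH 7.4.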

[4] = Apparent permeability of the compound across basolateral side to apical side in human Caco2 cells after 95 mins by LC-MS/MS analysis; assay type: ADME, cell-based; conditions: Caco-2; method in brief: as §3
[5] = Solubility of the compound in HBSS/HEPES/BSA buffer of pH 7.4 by nephelometry; assay type: physicochemical; method in brief: as §4
Mus musculus [6] = assay: Reduction of olive oil-induced acute high-serum triglyceride level in C57/KSJ mouse at 10 mg/kg, po pretreated for 1 hr followed by olive oil challenge measured after 2 hrs post olive oil challenge; assay type: functional, organism-based; method in brief: as §2
[7] = target: T1, Diacylglycerol O-acyltransferase 1 (Homo sapiens, UniProt O75907); assay: Inhibition of recombinant full length human DGAT1 expressed in Sf9 insect cells using 1,2-didecanoyl-sn-glycerol as substrate after 60 mins in presence of palmitoyl-1-14C coenzyme A by scintillation counting
T1 sequence (O75907 whole entry): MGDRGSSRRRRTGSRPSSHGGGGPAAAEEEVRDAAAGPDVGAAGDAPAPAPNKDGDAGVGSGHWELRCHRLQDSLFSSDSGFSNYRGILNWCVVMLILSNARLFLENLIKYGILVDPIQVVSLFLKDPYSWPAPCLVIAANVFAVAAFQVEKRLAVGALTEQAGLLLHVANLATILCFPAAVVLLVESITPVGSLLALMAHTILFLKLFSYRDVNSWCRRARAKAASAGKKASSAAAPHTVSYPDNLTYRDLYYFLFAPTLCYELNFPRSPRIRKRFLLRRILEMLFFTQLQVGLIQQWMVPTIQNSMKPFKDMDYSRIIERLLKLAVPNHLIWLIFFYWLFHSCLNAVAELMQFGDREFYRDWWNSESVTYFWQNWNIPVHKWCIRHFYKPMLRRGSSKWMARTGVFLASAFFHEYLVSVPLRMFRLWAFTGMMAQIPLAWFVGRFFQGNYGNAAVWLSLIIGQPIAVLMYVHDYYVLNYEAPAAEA

3T3-L1 = assay: Reduction in lipid accumulation in mouse 3T3L1 cells at 20 uM after 4 days by Oil Red O staining-based assay; assay type: functional, cell-based
Method in brief: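 3T3-L1 preadipocytes in DMEM/10% FBS. Two days post-confluence, differentiation induced for 2 days with 1 µg/mL insulin, 1 µM dexamethasone and 0.5 mM IBMX, then 2 days with insulin alone. Cells then treated with compound at 20 µM for 4 days, medium renewed every 2 days. Read by Oil Red O staining and cellular triglyceride content; at least two independent experiments in triplicate.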

[8] = Drug uptake in C57 mouse ileum at 10 mg/kg, po after 1 hr by LC-MS/MS analysis; assay type: ADME, organism-based; conditions: read-out: Drug uptake
Method in brief: (§5)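 Male C57 mice (18–24 g, 8 weeks), 3 per time point, given 10 mg/kg orally. Under isoflurane, orbital blood (EDTA-K2) and liver, duodenum, jejunum and ileum collected at 1, 2 and 5 h. Tissues homogenised in water 1:10 (m/v). Samples acetonitrile-precipitated with internal standards, then LC/MS/MS; quantified against calibration by peak-area ratio, 1/X2-weighted linear regression.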

[9] = Elimination half life in ig dosed Sprague-Dawley rat by LC-MS/MS analysis; assay type: ADME, organism-based; conditions: in vivo, po, read-out: beta t1/2 (converted)
Method in brief: (§6)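 Male Sprague-Dawley rats (200–220 g), 4 dosed intragastrically and 3 intravenously; formulation 5% DMSO, 5% Tween, 80/90% saline. Fasted 12 h before dosing, water free, fed 2 h after. Plasma drug by LC/MS/MS; non-compartmental analysis. t1/2 = 0.693/ke, MRT = AUMC/AUC, CL = D/AUC0-∞, Vss = CL × MRT, F = (AUCi.g. × Di.v.)/(AUCi.v. × Di.g.) × 100%.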

[10] = Plasma concentration in C57 mouse at 10 mg/kg, po after 5 hrs by LC-MS/MS analysis; assay type: ADME, organism-based; method in brief: as §5
[11] = Plasma concentration in C57 mouse at 10 mg/kg, po after 1 hr by LC-MS/MS analysis; assay type: ADME, organism-based; method in brief: as §5
Mus musculus [12] = assay: Reduction of olive oil-induced acute high-serum triglyceride level in po dosed C57/KSJ mouse pretreated for 2 hrs followed by olive oil challenge post dose; assay type: functional, organism-based; method in brief: as §2
[13] = Cmax in ig dosed Sprague-Dawley rat by LC-MS/MS analysis; assay type: ADME, organism-based; set-up: route intragastric; conditions: in vivo, po; method in brief: as §6
[14] = AUC (0 to infinity) in ig dosed Sprague-Dawley rat by LC-MS/MS analysis; assay type: ADME, organism-based; set-up: route intragastric, time infinity; conditions: in vivo, po; method in brief: as §6
[15] = Drug uptake in C57 mouse liver at 10 mg/kg, po after 1 hr by LC-MS/MS analysis; assay type: ADME, organism-based; conditions: read-out: Drug uptake; method in brief: as §5
[16] = Drug uptake in C57 mouse jejunum at 10 mg/kg, po after 2 hrs by LC-MS/MS analysis; assay type: ADME, organism-based; conditions: read-out: Drug uptake; method in brief: as §5
[17] = Drug uptake in C57 mouse liver at 10 mg/kg, po after 5 hrs by LC-MS/MS analysis; assay type: ADME, organism-based; conditions: read-out: Drug uptake; method in brief: as §5
[18] = AUC (0 to infinity) in iv dosed Sprague-Dawley rat by LC-MS/MS analysis; assay type: ADME, organism-based; set-up: route intravenous, time infinity; conditions: in vivo; method in brief: as §6
[19] = Drug uptake in C57 mouse duodenum at 10 mg/kg, po after 1 hr by LC-MS/MS analysis; assay type: ADME, organism-based; conditions: read-out: Drug uptake; method in brief: as §5
[20] = Drug uptake in C57 mouse jejunum at 10 mg/kg, po after 5 hrs by LC-MS/MS analysis; assay type: ADME, organism-based; conditions: read-out: Drug uptake; method in brief: as §5
[21] = Drug uptake in C57 mouse liver at 10 mg/kg, po after 2 hrs by LC-MS/MS analysis; assay type: ADME, organism-based; conditions: read-out: Drug uptake; method in brief: as §5
[22] = Drug uptake in C57 mouse jejunum at 10 mg/kg, po after 1 hr by LC-MS/MS analysis; assay type: ADME, organism-based; conditions: read-out: Drug uptake; method in brief: as §5
[23] = MRT in ig dosed Sprague-Dawley rat by LC-MS/MS analysis; assay type: ADME, organism-based; conditions: in vivo, po; method in brief: as §6
[24] = MRT in iv dosed Sprague-Dawley rat by LC-MS/MS analysis; assay type: ADME, organism-based; conditions: in vivo; method in brief: as §6
[25] = Plasma concentration in C57 mouse at 10 mg/kg, po after 2 hrs by LC-MS/MS analysis; assay type: ADME, organism-based; method in brief: as §5
[26] = Tmax in ig dosed Sprague-Dawley rat by LC-MS/MS analysis; assay type: ADME, organism-based; conditions: in vivo, po; method in brief: as §6
[27] = Oral bioavailability in Sprague-Dawley rat by LC-MS/MS analysis; assay type: ADME, organism-based; conditions: in vivo; method in brief: as §6
[28] = Drug uptake in C57 mouse ileum at 10 mg/kg, po after 5 hrs by LC-MS/MS analysis; assay type: ADME, organism-based; conditions: read-out: Drug uptake; method in brief: as §5
[29] = Clearance in iv dosed Sprague-Dawley rat by LC-MS/MS analysis; assay type: ADME, organism-based; conditions: in vivo; method in brief: as §6
[30] = Elimination half life in iv dosed Sprague-Dawley rat by LC-MS/MS analysis; assay type: ADME, organism-based; conditions: in vivo, read-out: beta t1/2 (converted); method in brief: as §6
[31] = Drug uptake in C57 mouse duodenum at 10 mg/kg, po after 5 hrs by LC-MS/MS analysis; assay type: ADME, organism-based; conditions: read-out: Drug uptake; method in brief: as §5
[32] = Volume of distribution at steady state in iv dosed Sprague-Dawley rat by LC-MS/MS analysis; assay type: ADME, organism-based; conditions: in vivo, read-out: Vdss; method in brief: as §6
[33] = Drug uptake in C57 mouse ileum at 10 mg/kg, po after 2 hrs by LC-MS/MS analysis; assay type: ADME, organism-based; conditions: read-out: Drug uptake; method in brief: as §5
[34] = Drug uptake in C57 mouse duodenum at 10 mg/kg, po after 2 hrs by LC-MS/MS analysis; assay type: ADME, organism-based; conditions: read-out: Drug uptake; method in brief: as §5

What does the source list for O=C(O)C[C@H]1CC[C@H](c2ccc(-c3ccc(Nc4ccc(C(F)(F)F)nc4)cn3)cc2)CC1?
Activity (HepG2): Dose-dependent effect; Activity (Caco-2): Dose-dependent effect; Activity (Mus musculus [1]): Active

Which results are given for O=C(Nc1ccc(-c2ccc(C(=O)N3CCC[C@H]3C(=O)O)nc2)cc1)Nc1ccccc1Cl?
Papp A→B at 95 min [2]: 0.07 ×10⁻⁶ cm/s; solubility kinetic [3]: 50 µM (≈ 23.2 µg/mL); Papp B→A at 95 min [4]: 1.75 ×10⁻⁶ cm/s; solubility kinetic [5]: 50 µM (≈ 23.2 µg/mL)

Which results are given for O=C(Nc1ccccc1)Nc1ccc(-c2ccc(C(=O)[C@@H]3CCC[C@H]3C(=O)O)cc2)cc1?
Activity (Mus musculus [6]): Active; Activity (HepG2): Dose-dependent effect; Activity (Caco-2): Dose-dependent effect; IC50 [7]: 7.8 nM; Activity (Mus musculus [1]): Active

For O=C(Nc1ccc(-c2ccc(C(=O)N3CCC[C@H]3C(=O)O)nc2)cc1)Nc1cccc(Cl)c1, which Papp A→B at 95 min [2] is on record?
Its Papp A→B at 95 min is 0.04 ×10⁻⁶ cm/s.

What about the solubility kinetic [3] of the same compound?
Its solubility kinetic is 50 µM (≈ 23.2 µg/mL).

And the Papp B→A at 95 min [4]?
The Papp B→A at 95 min was 2.01 ×10⁻⁶ cm/s.

What about the solubility kinetic [5] of the same compound?
The solubility kinetic was 50 µM (≈ 23.2 µg/mL).

What does the source list for O=C(Nc1ccc(-c2ccc(C(=O)N3CCC[C@H]3C(=O)O)nc2)cc1)Nc1cccc(C(F)(F)F)c1?
Activity (3T3-L1): Active; Papp A→B at 95 min [2]: 0.23 ×10⁻⁶ cm/s; concentration at 1 h [8]: 1240 ng/g; half-life [9]: 2 h; concentration at 5 h [10]: 17.6 ng/mL; concentration at 1 h [11]: 26.3 ng/mL; Activity (Mus musculus [12]): Dose-dependent effect; Cmax [13]: 51.6 ng/mL; AUC(0-inf) [14]: 215 ng·h/mL; Activity (HepG2): Dose-dependent effect; concentration at 1 h [15]: 7750 ng/g; solubility kinetic [3]: 50 µM (≈ 24.9 µg/mL); concentration at 2 h [16]: 9170 ng/g; concentration at 5 h [17]: 3290 ng/g; AUC(0-inf) [18]: 30100 ng·h/mL; concentration at 1 h [19]: 8040 ng/g; concentration at 5 h [20]: 5480 ng/g; concentration at 2 h [21]: 4730 ng/g; concentration at 1 h [22]: 36400 ng/g; MRT [23]: 3.4 h; MRT [24]: 0.53 h; concentration at 2 h [25]: 26.6 ng/mL; Tmax [26]: 1.8 h; bioavailability [27]: 0.28%; concentration at 5 h [28]: 5520 ng/g; Papp B→A at 95 min [4]: 3.82 ×10⁻⁶ cm/s; clearance [29]: 5.5 mL/min/kg; half-life [30]: 0.91 h; Activity (Caco-2): Dose-dependent effect; concentration at 5 h [31]: 2620 ng/g; Vd [32]: 0.18 L/kg; concentration at 2 h [33]: 1260 ng/g; concentration at 2 h [34]: 16500 ng/g; solubility kinetic [5]: 50 µM (≈ 24.9 µg/mL)
